{"source": "paper PMC7392586", "about": "(Circulation, 2020)", "key": {"[1]": {"tested_on": "ADP-induced platelet aggregation in whole blood", "assay": "Multiple electrode aggregometry", "format": "in vivo, human", "conditions": "% of patients", "how_it_was_run": "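STEMI patients not previously given a P2Y12 inhibitor. Hirudin-anticoagulated whole blood drawn at baseline and at 15 min, 30 min, 1, 2, 3 and 4–6 h after the study drug (bolus completion or oral ingestion); done at 2 centres. Blood diluted 1:2 in 0.9% NaCl, ADP-stimulated, aggregation recorded 6 min; AUC units. High residual reactivity: >46 U; percent of patients.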"}, "[2]": {"tested_on": "platelet reactivity (P2Y12 reaction units)", "conditions": "cited from earlier work; for HRPR (VerifyNow, cutoff PRU >208): 15 STEMI patients pretreated with ticagrelor"}, "platelet function": {"tested_on": "platelet function", "conditions": "16 cardiac arrest survivors with STEMI, cited from earlier work"}, "[3]": {"tested_on": "platelet reactivity index", "conditions": "CANTIC study; cited from earlier work"}, "[4]": {"tested_on": "ADP-induced platelet aggregation in platelet-rich plasma", "assay": "Light transmittance aggregometry", "format": "in vivo, human", "conditions": "for %IPA using LTA with ADP 20 µmol/L: at 30 minutes (primary endpoint), mean±SD"}, "[5]": {"tested_on": "ADP-induced platelet aggregation in whole blood", "conditions": "cited from earlier work; for mean platelet inhibition before the end of infusion / patients achieving 100% platelet inhibition: part 2 of the trial; for mean platelet inhibition before the end of infusion: cangrelor 4 μg/kg/min"}, "platelet inhibition": {"tested_on": "platelet inhibition", "conditions": "pharmacodynamic data on cangrelor; cited from earlier work"}}, "note": "“And” between values parts separate entries of the source, which are not always exact repeats. Equal values may be shown once. Read-outs that look alike come from different tables or passages of the source.", "data": [{"molecule": "CSCCNc1nc(SCCC(F)(F)F)nc2c1ncn2[C@@H]1O[C@H](COP(=O)(O)OP(=O)(O)C(Cl)(Cl)P(=O)(O)O)[C@@H](O)[C@H]1O", "note": "[Cangrelor]", "values": [{"measurement": "High residual platelet reactivity: AUC>46 using ADPtest (Multiplate)", "setting": "[1]; at 15 minutes", "result": 8.6, "unit": "%"}, {"measurement": "High residual platelet reactivity: AUC>46 using ADPtest (Multiplate)", "setting": "[1]; at 30 minutes", "result": "≈ 14%"}, {"measurement": "High residual platelet reactivity: AUC>46 using ADPtest (Multiplate)", "setting": "[1]; at 2 hours", "result": "≈ 14%"}, {"measurement": "patients with PRU higher than 208 U during drug infusion", "setting": "[2]; CANTIC study", "result": "No patient"}, {"measurement": "HRPR (VerifyNow, cutoff PRU >208)", "setting": "[2]; at 15 minutes", "result": 6.7, "unit": "%"}, {"measurement": "HRPR (VerifyNow, cutoff PRU >208)", "setting": "[2]; at 1 hour", "result": 0, "unit": "%"}, {"measurement": "HRPR rate (VerifyNow, cutoff PRU >208)", "setting": "[2]; at the time of balloon inflation, 50 STEMI patients", "result": 10, "unit": "%"}, {"measurement": "platelet function, median (Multiplate Analyzer)", "setting": "platelet function; targeted temperature management, interquartile range 10 to 25", "result": 18, "unit": "U"}, {"measurement": "HRPR (Multiplate Analyzer, <46 U cutoff)", "setting": "platelet function", "result": "none had HRPR"}, {"measurement": "nonresponders at vasodilator-stimulated phosphoprotein assay during drug infusion", "setting": "[3]", "result": "3 out of 22"}, {"measurement": "%IPA using LTA with ADP 20 µmol/L", "setting": "[4]", "result": "34.1±22.5", "unit": "%"}, {"measurement": "mean IPA", "setting": "[5]; infusion 4 μg/kg/min for up to 69 hours, at 24 hours, 14 patients with unstable angina or non–Q-wave MI, whole blood impedance aggregometry, ADP 3 μmol/L", "result": "98.7±2.1", "unit": "%"}, {"measurement": "mean %IPA", "setting": "[5]; infusion at 4 μg/kg/min, elective or urgent PCI, impedance aggregometry in heparinized blood, ADP 3 μmol/L", "result": 99, "unit": "%"}, {"measurement": "mean platelet inhibition before the end of infusion", "setting": "[5]", "result": 100, "unit": "%"}, {"measurement": "patients achieving 100% platelet inhibition", "setting": "[5]", "result": 95, "unit": "%"}, {"measurement": "degree of platelet inhibition", "setting": "platelet inhibition", "result": "> 80", "unit": "%"}]}, {"molecule": "CC(=O)Oc1cc2c(s1)CCN(C(C(=O)C1CC1)c1ccccc1F)C2", "note": "(stereo not shown) [Chewed Prasugrel, Prasugrel]", "values": [{"measurement": "%IPA using LTA with ADP 20 µmol/L", "setting": "[4]", "result": "10.5±11.0", "unit": "%"}]}, {"molecule": "CC(=O)Oc1cc2c(s1)CCN(C(C(=O)C1CC1)c1ccccc1F)C2", "note": "(stereo not shown) [Integral Prasugrel, Prasugrel]", "values": [{"measurement": "%IPA using LTA with ADP 20 µmol/L", "setting": "[4]", "result": "6.3±11.4", "unit": "%"}]}, {"molecule": "CCCCS(=O)(=O)N[C@@H](Cc1ccc(OCCCCC2CCNCC2)cc1)C(=O)O", "note": "[Tirofiban]", "values": [{"measurement": "%IPA using LTA with ADP 20 µmol/L", "setting": "[4]", "result": "95.0±8.9% and 95.0±9.0%"}, {"measurement": "HRPR rates (platelet aggregation >59% at LTA after ADP 20 µmol/L)", "setting": "[4]; during drug infusion / within the first 2 hours", "result": "No patient"}]}, {"molecule": "abciximab (antibody, chains of the INN, looked up, V domains shown, Fab) VH: EVQLQQSGTVLARPGASVKMSCEASGYTFTNYWMHWVKQRPGQGLEWIGAIYPGNSDTSYIQKFKGKAKLTAVTSTTSVYMELSSLTNEDSAVYYCTLYDGYYVFAYWGQGTLVTVSA VL: EIVLTQSPVTLSVTPGDSVSLSCRASRDISNNLHWFQQTSHESPRLLIKYASQSMSGIPSRFSGSGSGTDFTLSINSVETEDFGMYFCQQTNSWPYTFGGGTKLEIK", "values": [{"measurement": "mean platelet inhibition before the end of infusion", "setting": "[5]", "result": 100, "unit": "%"}, {"measurement": "patients achieving 100% platelet inhibition", "setting": "[5]", "result": 100, "unit": "%"}]}]}
